According to PMC5955861 (Oncogene, 2018):
Where two headings read alike, the source gives them in different places.

What was measured:
[1] = test system: Kasumi-3; experiment: alamarBlue cell proliferation assay; type: cell-based
Outline: (§1)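 Leukemia, lymphoma and myeloma lines (from ATCC or DSMZ, grown per supplier instructions, STR-authenticated; GFP-labelled sublines where stated) were incubated with test compound in 96-well flat-bottom plates. Viability was read by alamarBlue conversion, and EC50 was taken from the concentration-response.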

[2] = test system: MOLM-13; experiment: alamarBlue cell proliferation assay; type: cell-based; settings: Homo sapiens
Outline: as §1

[3] = test system: MUTZ-3; experiment: alamarBlue cell proliferation assay; type: cell-based
Outline: as §1

[4] = test system: MV-4-11B; experiment: alamarBlue cell proliferation assay; type: cell-based, human; settings: Homo sapiens
Outline: (§2)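 Cell lines from ATCC or DSMZ were cultured per supplier's instructions and STR-authenticated. MV-4-11B is a clone of MV-4-11 carrying heterozygous TP53 c.742C>T (p.R248W). Cells were exposed to test compound in 96-well format, and viability was read after incubation with alamarBlue.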

[5] = test system: MV-4-11B GFP; experiment: alamarBlue cell proliferation assay; type: cell-based
Outline: as §1

[6] = test system: NOMO-1; experiment: alamarBlue cell proliferation assay; type: cell-based; settings: Homo sapiens
Outline: as §1

[7] = test system: OCI-AML3; experiment: alamarBlue cell proliferation assay; type: cell-based; settings: Homo sapiens, OCI-AML-3
Outline: as §1

[8] = test system: THP-1 GFP; experiment: alamarBlue cell proliferation assay; type: cell-based; settings: Homo sapiens
Outline: as §2

[9] = test system: MOLT-3; experiment: alamarBlue cell proliferation assay; type: cell-based; settings: Homo sapiens
Outline: as §1

[10] = test system: AMO-1; experiment: alamarBlue cell proliferation assay; type: cell-based; settings: Homo sapiens, AMO1
Outline: as §1

[11] = test system: MOLP-8; experiment: alamarBlue cell proliferation assay; type: cell-based; settings: Homo sapiens
Outline: as §1

[12] = test system: NCI-H929; experiment: alamarBlue cell proliferation assay; type: cell-based; settings: Homo sapiens
Outline: as §1

[13] = test system: OPM-2; experiment: alamarBlue cell proliferation assay; type: cell-based; settings: Homo sapiens
Outline: as §1

[14] = test system: OPM-2 GFP; experiment: alamarBlue cell proliferation assay; type: cell-based; settings: Homo sapiens
Outline: as §1

[15] = test system: RPMI 8226; experiment: alamarBlue cell proliferation assay; type: cell-based; settings: Homo sapiens
Outline: as §1

[16] = test system: U266 B1; experiment: alamarBlue cell proliferation assay; type: cell-based; settings: Homo sapiens, U-266
Outline: as §2

[17] = test system: HBL-1; experiment: alamarBlue cell proliferation assay; type: cell-based; settings: HBL1
Outline: as §1

[18] = test system: OCI-Ly18; experiment: alamarBlue cell proliferation assay; type: cell-based; settings: Homo sapiens
Outline: as §1

[19] = test system: RI-1; experiment: alamarBlue cell proliferation assay; type: cell-based
Outline: as §1

[20] = test system: TMD8; experiment: alamarBlue cell proliferation assay; type: cell-based; settings: Homo sapiens
Outline: as §2

[21] = test system: DB; experiment: alamarBlue cell proliferation assay; type: cell-based; settings: Homo sapiens
Outline: as §1

[22] = test system: DOHH-2; experiment: alamarBlue cell proliferation assay; type: cell-based; settings: Homo sapiens
Outline: as §1

[23] = test system: OCI-Ly7; experiment: alamarBlue cell proliferation assay; type: cell-based; settings: Homo sapiens
Outline: as §1

[24] = test system: OCI-Ly19; experiment: alamarBlue cell proliferation assay; type: cell-based; settings: Homo sapiens
Outline: as §1

[25] = test system: DERL-2; experiment: alamarBlue cell proliferation assay; type: cell-based; settings: T-cell
Outline: as §1

[26] = test system: SR-786; experiment: alamarBlue cell proliferation assay; type: cell-based
Outline: as §1

[27] = test system: MV-4-11B AML cells; experiment: disseminated AML xenograft efficacy study; type: in vivo, CIEA-NOG mice; settings: MV-4-11B i.v. engrafted
[28] = test system: hematological cell lines; experiment: alamarBlue cell proliferation assay, panel of hematological cell lines; type: cell-based
Outline: as §2

In the case of `CNc1nc(-c2nc3ccc(N4CCN(C)CC4)cc3n2Cc2ccccc2)cn2c(C)nnc12` [BI 894999], the EC50 [1] is reported as 3.4 ± 1.5 nM, the EC50 [2] is reported as 12.8 ± 3.4 nM and the EC50 [3] is reported as 12.8 ± 11.2 nM. It also gave an EC50 [4] of 6.8 ± 4 nM, an EC50 ([4]; read-out: anti-proliferative EC50) of 10 nM and an EC50 [5] of 2.9 ± 0.9 nM. For the same compound, the EC50 [6] was 5.7 ± 4.1 nM, the EC50 [7] was 2.3 ± 0.5 nM and the EC50 [8] was 4.1 ± 2 nM. The EC50 [9] was 14.4 ± 6.5 nM, the EC50 [10] was 28 ± 15 nM and the EC50 [11] was 5.3 ± 2.8 nM. The EC50 [12] was 3.6 ± 2 nM, the EC50 [13] was 8.9 ± 4.7 nM and the EC50 [14] was 12 nM. It also gave an EC50 [15] of 25 ± 9 nM, an EC50 [16] of 14.3 ± 7.4 nM and an EC50 [17] of 7.1 ± 5.2 nM. It also gave an EC50 [18] of 5.6 ± 0.9 nM, an EC50 [19] of 6.2 ± 1.9 nM and an EC50 [20] of 9.7 ± 3.7 nM. The EC50 [21] was 11.6 ± 7.6 nM, the EC50 [22] was 6.2 ± 0.8 nM and the EC50 [23] was 14.2 ± 6.4 nM. It also gave an EC50 [24] of 13.2 ± 4.3 nM, an EC50 [25] of 10.6 ± 9.5 nM and an EC50 [26] of 77.3 ± 17.3 nM. For the same compound, the survival prolongation ([27]; daily oral 2 mg/kg) was 29.5 days, the “tumor growth inhibition (TGI)” value ([27]; daily oral 2 mg/kg) was 96% and the survival prolongation ([27]; daily oral 4 mg/kg) was 52 days. For the same compound, the “tumor growth inhibition (TGI)” value ([27]; daily oral 4 mg/kg) was 99%, the EC50 [28] was less than 10 nM and the EC50 ([28]; Homo sapiens, K562) was less than 100 nM. For the same compound, the “increased potency compared to OTX-015” value ([28]; on cell lines) was 10–20 fold.
